Source: PubChem (SRMLSC)
The full list was thinned out, with hits kept by preference.
H69AR growth 86K – blocks growth of human H69AR lung tumor cells. hit rate 6% among 85,000. viability, % at 10 µM. H69AR lung tumor viability, ATP luminescence, 72 h; active compounds read low;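 active = viability at or below 40%; inactive = viability above 40%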;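 note: multidrug resistant small cell line overexpressing MRP-1 efflux transporter; 100% = mean luminescence of untreated control wells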
PTEN del growth – PTEN-deleted cell growth suppression; HCT116 PTEN-null viability, CellTiter-Glo, 60 h; active compounds read low; viability, % at 10 µM; hit rate 1.2% among 140,000; AID 827;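 active = viability at or below a set limit, 4 SD under the median of all tested compounds, cut at about 3.7% in these data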;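 note: PTEN knockout HCT116 line with beta catenin targeted HCT116 as companion control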
HCT116 bCat-KO – beta-catenin-lacking colon tumor cell growth suppression; viability, % at 10 µM; hit rate 1.5% among 140,000; HCT116 beta-catenin knockout viability, CellTiter-Glo, 60 h; active compounds read low;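 active = viability at or under a set limit, the compound median less 4 SD, cut at about 6% in these data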;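 note: 0% = Hyamine 1622 control at 20 µM and 100% = untreated cell control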
Lung fibro prol – blocks proliferation of human lung fibroblasts | hit rate 1.1% among 85,000 | viability, % at 10 µM | LL 47 human lung fibroblast viability, ATP luminescence; active compounds read low;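 active = viability at or below 50% in the single dose screen; inactive = viability above 50%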;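 note: compound exposure lasted 72 h before the ATP readout; 100% = median luminescence of untreated cell-only wells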
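Test system: LL 47 human lung fibroblasts; Quantity: 1,150 cells/well; Buffer or medium: IMEM plus 15% FBS; Dosing: tenfold compound dosing solution, DMSO at 0.1%; Timing: overnight cell rest, 72 h compound treatment at 37 °C; Detection: ATP-based CellTiter-Glo luminescent readout; Read-out basis: viability percentage against median untreated-cell control; Controls: cell-only wells, no compound.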
HUVEC inhibit – human endothelial cell proliferation inhibition; hit rate 1.1% among 86,000; AID 648; HUVEC proliferation, CellTiter-Glo luminescence, 72 h; active compounds read low; viability, % at 10 µM (by protocol);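 active = viability at or below 30%; inactive = viability above 30%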;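 note: 100% = median luminescence of DMSO-only cell control wells on each plate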
Numbers without * were called inactive; / = not tested or not shown; ! = not confirmed by another sample.

SMILES | H69AR growth 86K | PTEN del growth | HCT116 bCat-KO | Lung fibro prol | HUVEC inhibit
CCOC(=O)c1c(C)n(Cc2ccccc2)c2ccc(OCC(O)CN3C(=O)CNC3=O)cc12 (stereo not drawn) | 27.3* | 92.2 | 91.7 | 101.9 | 86.4
CC(C)(C)C(=O)OCC12CCC(O1)C1(C)C(=O)OCC21 (stereo not drawn) | / | 98.1 | 97.5 | / | /
CN(C)c1ccc(N=Cc2c(O)n(CCC3=CCCCC3)c(=O)[nH]c2=O)cc1 | 10.1* | 90.6 | 89.1 | 99.4 | 64.5
CC(/C=N/NC(=O)c1n[nH]c2c1CCC2)=C\c1ccccc1 | 22.8* | 15.2 | 13.7 | 45.9* | 36.3
CN[C@H]1C[C@H]2O[C@@](C)([C@H]1OC)n1c3ccccc3c3c4c(c5c6ccccc6n2c5c31)C(=O)NC4 | / | 1.2* | 2.1* | / | /
CCOC(=O)c1c(C)n(Cc2ccc3c(c2)OCO3)c2ccc(O)cc12 | 94.3 | 84.3 | 82.4 | 94.5 | 81.6
CCCCCc1nc2c(c(=O)c3ccccc3n2C)c(=O)n1C1CCCCCC1 | / | 1.6* | 1.5* | / | /
C=CCn1c(O)c(C=Nc2ccc(N(CC)CC)cc2)c(=O)[nH]c1=O | 85.3 | 91.7 | 96.6 | 91.2 | 102.4
CCCCn1c(O)c(C=NC2CC3CCC2(C)C3(C)C)c(=O)[nH]c1=O (stereo not drawn) | 15.0* | 35.6 | 56.0 | 96.0 | 97.8
O=C(N/N=C1/CN2CCC1CC2)c1cc2ccccc2cc1O | 37.5* | 75.3 | 76.0 | 75.0 | 107.5
CCN(CC)c1ccc(N=Cc2c(O)n(CCC3=CCCCC3)c(=O)[nH]c2=O)cc1 | 16.6* | 47.1 | 58.5 | 88.5 | 70.7
C=CC1CN2CCC1CC2c1[nH]c2ccccc2c1CCO (stereo not drawn) | / | 99.5 | 92.9 | / | /
O=C(Cn1cc(C(=O)c2ccccc2F)c2ccccc21)NCc1ccco1 | 111.7 | 88.0 | 99.4 | 43.1* | 74.2
CCCCCc1nc2ccccc2c(=O)n1-c1ccccc1[N+](=O)[O-] | / | 72.0 | 79.5 | / | /
CC(C)COc1ccc(C2(C#N)CC[N+](C)(C)CC2)cc1 | / | 93.6 | 99.9 | / | /
Cn1c(O)c(C=NC2CC3CCC2(C)C3(C)C)c(=O)[nH]c1=O (stereo not drawn) | 85.8 | 91.0 | 84.4 | 97.6 | 97.0
Nc1c2c(nc3sc4c(c13)CCCCC4)CCCC2 | / | 6.9 | 3.4* | / | /
CC12CN3CC(C)(CN(C1)C3c1cccs1)C2O (stereo not drawn) | 81.7 | 104.5 | 99.7 | 100.4 | 100.0
O=c1[nH]c(=O)n(CCC2=CCCCC2)c(O)c1C=NC1CCN(Cc2ccccc2)CC1 | 32.4* | 29.0 | 38.5 | 95.5 | 96.2
CN1CCC(N(C)c2nc(-c3ccc([N+](=O)[O-])cc3)nc3ccccc23)CC1 | / | 1.5* | 1.5* | / | /
CCOc1ccc2[nH]c(=O)c(CN(CCO)C3(c4nnnn4C4CCCCC4)CCCCC3)cc2c1 | 57.0 | 86.8 | 86.5 | 86.7 | 80.1
Cc1cc2c(C(C)C)c(O)c(O)c(C=O)c2c(O)c1-c1c(C)cc2c(C(C)C)c(O)c(O)c(C=O)c2c1O | 0.6* | 1.9*! | 4.8* | 28.5*! | 3.0*
c1ccc2cc3cc4ccccc4cc3cc2c1 | 100.9 | / | / | 85.2 | 89.6
N=C(N)c1c(O)n(C2CCCCC2)c(=O)n(C2CCCCC2)c1=O | 1.1* | 13.2 | 30.1 | 31.0* | 2.5*
CCOCC(=O)NC1CCSC1=O (stereo not drawn) | 101.8 | 94.3 | 93.0 | 101.5 | 96.2
SMILES | H69AR growth 86K | PTEN del growth | HCT116 bCat-KO | Lung fibro prol | HUVEC inhibit
CC/C(=C\C=C\[C@@H]1C=C[C@@H]2CCC[C@H]2[C@@H]1C(=O)c1ccc[nH]1)[C@@H]1O[C@@H]([C@@H](C)C(=O)O)CC[C@@H]1C | 15.0* | 27.1 | 18.8 | 38.0* | 12.4*
COCCOC(=O)C1=C(N)Oc2c(c(=O)oc3ccccc23)C1c1ccncc1 (stereo not drawn) | 91.8 | 107.9 | 112.5 | 97.3 | 97.7
O=c1[nH]c(=O)n(-c2cccc3ccccc23)c(O)c1/C=N/N1CCCCC1c1cccnc1 (stereo not drawn) | / | 86.1 | 90.6 | / | /
Cc1ccccc1C(O)(Cc1ccccc1)C1CN2CCC1CC2 (stereo not drawn) | 41.8 | 0.3* | 1.1* | 70.9 | 47.8
Cc1nnc2n1-c1ccc(Cl)cc1C(c1ccccc1)=NC2 | 105.6 | / | / | 91.4 | 73.6
CO[C@H]1[C@@H](OC)CC(OC2OC(CO)C(O)C(O)C2O)/C(=C\C#N)[C@@H]1O (stereo partly drawn) | / | 102.2 | 96.8 | / | /
C=Cn1c(P(=S)(N2CCOCC2)N2CCOCC2)cc2c1CCCC2 | 78.8 | 87.9 | 91.2 | 88.0 | 111.2
